# From ChEMBL document CHEMBL1811845, “Modulation of GABAA-receptors by honokiol and derivatives: subtype selectivity and structure-activity relationship” (J Med Chem, 2011)
# Key:
# [1] = biological target: T1, GABA-A receptor alpha-1/beta-3 (Homo sapiens, UniProt P14867+P28472); assay: Modulation of GABA Aalpha1beta3 receptor expressed in Xenopus laevis oocytes assessed as potentiation of GABA-induced chloride current at holding potential -70 mV by two-microelectrode voltage clamp technique; type: cell-based, Oocyte
# T1 sequence (P14867 whole entry): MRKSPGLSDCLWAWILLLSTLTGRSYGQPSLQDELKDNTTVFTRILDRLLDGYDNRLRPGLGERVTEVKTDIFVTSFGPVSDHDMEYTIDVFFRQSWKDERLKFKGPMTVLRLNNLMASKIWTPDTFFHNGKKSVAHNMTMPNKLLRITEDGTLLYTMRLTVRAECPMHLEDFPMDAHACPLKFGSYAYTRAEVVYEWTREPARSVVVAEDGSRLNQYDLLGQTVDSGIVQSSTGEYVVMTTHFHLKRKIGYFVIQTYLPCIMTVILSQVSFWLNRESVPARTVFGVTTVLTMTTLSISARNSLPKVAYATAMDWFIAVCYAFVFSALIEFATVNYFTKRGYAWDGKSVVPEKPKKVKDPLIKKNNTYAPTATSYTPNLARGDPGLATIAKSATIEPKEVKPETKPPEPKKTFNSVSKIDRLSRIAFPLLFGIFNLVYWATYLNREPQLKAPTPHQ
# T1 sequence (P28472 whole entry): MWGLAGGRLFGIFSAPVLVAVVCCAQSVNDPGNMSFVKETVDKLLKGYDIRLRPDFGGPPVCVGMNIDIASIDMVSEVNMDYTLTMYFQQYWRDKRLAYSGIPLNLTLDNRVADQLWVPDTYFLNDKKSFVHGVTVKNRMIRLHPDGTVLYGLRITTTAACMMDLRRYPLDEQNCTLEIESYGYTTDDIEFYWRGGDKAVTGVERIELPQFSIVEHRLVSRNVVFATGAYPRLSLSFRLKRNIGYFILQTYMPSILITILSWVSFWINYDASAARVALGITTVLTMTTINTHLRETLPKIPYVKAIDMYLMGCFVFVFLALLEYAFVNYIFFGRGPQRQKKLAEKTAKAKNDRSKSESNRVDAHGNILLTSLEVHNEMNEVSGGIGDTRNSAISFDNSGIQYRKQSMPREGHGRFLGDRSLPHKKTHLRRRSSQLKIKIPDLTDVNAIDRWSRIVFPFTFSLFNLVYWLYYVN
# [2] = biological target: T2, Gamma-aminobutyric acid receptor subunit alpha-2/beta-2 (Homo sapiens, UniProt P47869+P47870); assay: Modulation of GABA Aalpha2beta2 receptor expressed in Xenopus laevis oocytes assessed as potentiation of GABA-induced chloride current at holding potential -70 mV by two-microelectrode voltage clamp technique; type: cell-based, Oocyte
# T2 sequence (P47870 whole entry): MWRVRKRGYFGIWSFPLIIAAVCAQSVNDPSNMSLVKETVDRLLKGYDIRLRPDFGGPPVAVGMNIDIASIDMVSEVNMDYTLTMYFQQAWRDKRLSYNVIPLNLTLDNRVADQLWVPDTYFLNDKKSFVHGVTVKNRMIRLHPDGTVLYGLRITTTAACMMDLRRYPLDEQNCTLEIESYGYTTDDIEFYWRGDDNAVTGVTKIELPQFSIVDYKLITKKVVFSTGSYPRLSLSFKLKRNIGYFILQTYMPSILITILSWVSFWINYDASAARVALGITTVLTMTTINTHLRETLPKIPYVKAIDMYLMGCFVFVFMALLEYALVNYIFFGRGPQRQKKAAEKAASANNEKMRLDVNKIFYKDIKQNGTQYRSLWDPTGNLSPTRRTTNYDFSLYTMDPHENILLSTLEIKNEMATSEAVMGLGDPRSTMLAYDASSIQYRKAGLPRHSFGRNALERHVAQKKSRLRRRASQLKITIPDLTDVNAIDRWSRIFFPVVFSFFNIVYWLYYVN
# T2 sequence (P47869 whole entry): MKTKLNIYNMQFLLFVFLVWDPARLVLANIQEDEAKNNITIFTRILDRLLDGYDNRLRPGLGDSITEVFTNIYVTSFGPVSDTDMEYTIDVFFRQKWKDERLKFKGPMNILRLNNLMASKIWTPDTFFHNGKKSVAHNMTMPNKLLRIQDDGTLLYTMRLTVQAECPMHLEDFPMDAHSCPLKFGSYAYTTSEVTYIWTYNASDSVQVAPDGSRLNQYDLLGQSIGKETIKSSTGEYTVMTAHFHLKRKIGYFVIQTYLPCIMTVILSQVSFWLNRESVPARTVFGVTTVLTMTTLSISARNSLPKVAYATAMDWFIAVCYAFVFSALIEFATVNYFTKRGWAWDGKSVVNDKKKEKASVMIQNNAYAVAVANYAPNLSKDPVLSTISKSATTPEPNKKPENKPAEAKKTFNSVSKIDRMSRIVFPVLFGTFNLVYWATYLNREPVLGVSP
# How it was run: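 Stage V–VI Xenopus oocytes, defolliculated with 2 mg/mL collagenase, injected with α(1, 2, 3 or 5) and β2 cRNAs mixed 1:1, then kept at 18 °C in ND96 (pH 7.4). Enhancement = I(GABA+compound)/IGABA − 1. Curves were Hill-fitted for EC50. Bath DMSO was at most 0.3%, matched in controls.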
# [3] = biological target: Gamma-aminobutyric acid receptor subunit alpha-1/ beta-1 (Homo sapiens) (UniProt P14867+P18505); assay: Modulation of GABA Aalpha1beta1 receptor expressed in Xenopus laevis oocytes assessed as potentiation of GABA-induced chloride current at holding potential -70 mV by two-microelectrode voltage clamp technique relative to GABA; type: cell-based; settings: Oocyte
# How it was run: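 Stage V–VI female Xenopus oocytes were defolliculated with collagenase and injected with α1 and β1 cRNA at a 3:1 ratio. Oocytes were held at 18 °C in ND96, pH 7.4. Enhancement was (I(GABA+compound)/IGABA)−1, and EC50 and nH came from Hill fits. DMSO was ≤0.3% and matched in controls.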
# [4] = biological target: GABA-A receptor alpha-1/beta-3 (Homo sapiens) (UniProt P14867+P28472); assay: Modulation of GABA Aalpha1beta3 receptor expressed in Xenopus laevis oocytes assessed as potentiation of GABA-induced chloride current at holding potential -70 mV by two-microelectrode voltage clamp technique relative to GABA; type: cell-based; settings: Oocyte
# How it was run: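 α1β3 receptors were expressed in defolliculated stage V–VI Xenopus oocytes and kept at 18 °C in ND96, pH 7.4. Potentiation was computed as (I(GABA+compound)/IGABA)−1, and EC50 and Hill coefficient came from nonlinear fits. Matched DMSO was ≤0.3%.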
# [5] = biological target: Gamma-aminobutyric acid receptor subunit alpha-3/ beta-2 (Homo sapiens) (UniProt P47870+P34903); assay: Modulation of GABA Aalpha3beta2 receptor expressed in Xenopus laevis oocytes assessed as potentiation of GABA-induced chloride current at holding potential -70 mV by two-microelectrode voltage clamp technique relative to GABA; type: cell-based; settings: Oocyte
# How it was run: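 Oocytes were injected with α1, α2, α3 or α5 plus β2 cRNA at a 1:1 ratio and stored at 18 °C in ND96, pH 7.4. Enhancement was (I(GABA+compound)/IGABA)−1, and concentration-response data were Hill-fitted for EC50 and nH. Matched DMSO was ≤0.3%.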
# Oocyte = assay: Modulation of GABA alpha1beta2gamma2s receptor expressed in Xenopus laevis oocytes assessed as potentiation of GABA-induced chloride current at holding potential -70 mV at 10 uM by two-microelectrode voltage clamp technique in presence of 300 nM of Diazepam relative to GABA; type: cell-based
smiles,measurement,setting,value
C=CCc1ccc(O)c(-c2ccc(O)c(CC=C)c2)c1 [HONOKIOL],EC50,[1],59.6 µM
same,EC50,[2],46.4 µM
same,Smax,[3],260%
same,Smax,[4],878%
same,Smax,[5],2390%
same,Activity,Oocyte,244%
